Screens deposited in PubChem by several laboratories.
Only some compounds are listed: those with a hit (about 1.3% of all), similar ones and a draw of the others.
procasp3 activ – activators of human procaspase-3 D3A mutant, primary screen, biochemical, absorbance, PC-3 D3A mutant, single concentration | recombinant procaspase-3 D3A, Ac-DEVD-pNA absorbance 405 nm | 330,000 tested, 0.11% active | AID 463141, 2010 | Caspase-3 (Homo sapiens), P42574 | activation, % at 8.5 µM;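 active = activation above the mean of all tested compounds plus 3 SD, cut at about 21% in these data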;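 also: 0% = DMSO alone and 100% = DMSO wells spiked with extra 5 µM PC-3 D3A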
Target sequence (P42574 whole entry D9A/D28A/D175A): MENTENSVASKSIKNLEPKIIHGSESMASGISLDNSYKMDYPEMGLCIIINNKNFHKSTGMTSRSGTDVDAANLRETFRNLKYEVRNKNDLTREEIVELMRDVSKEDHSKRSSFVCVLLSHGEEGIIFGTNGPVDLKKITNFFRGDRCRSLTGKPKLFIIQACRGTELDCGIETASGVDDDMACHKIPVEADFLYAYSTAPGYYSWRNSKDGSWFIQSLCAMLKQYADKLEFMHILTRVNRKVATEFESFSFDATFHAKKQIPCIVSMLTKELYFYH
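Evaluation: percent activation relative to control range; Material: Procaspase-3 D3A mutant, all three cleavage aspartates alanine; Compound: single dose, 8.5 µM nominal compound, 0.8% DMSO; Replication: one well per compound; Signal: absorbance at 405 nm, 0 and 120 min; Schedule: 1 h preincubation plus 2 h reaction at 25 °C.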
proCasp7 act – procaspase-7 activators, primary screen, counter-screen for procaspase-3 activator project, biochemical, absorbance, HTS, human | recombinant procaspase-7, Ac-DEVD-pNA absorbance 405 nm; D23A/D198A/D206A triple mutant, cannot self-cleave; scale: DMSO 0, 5 µM enzyme 100 | 330,000 tested, 0.093% active | activation, % at 8.5 µM;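 active = percent activation above the screen-wide mean plus 3 SD, cut at about 25% in these data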
Target sequence (P55210 whole entry D23A/D198A/D206A): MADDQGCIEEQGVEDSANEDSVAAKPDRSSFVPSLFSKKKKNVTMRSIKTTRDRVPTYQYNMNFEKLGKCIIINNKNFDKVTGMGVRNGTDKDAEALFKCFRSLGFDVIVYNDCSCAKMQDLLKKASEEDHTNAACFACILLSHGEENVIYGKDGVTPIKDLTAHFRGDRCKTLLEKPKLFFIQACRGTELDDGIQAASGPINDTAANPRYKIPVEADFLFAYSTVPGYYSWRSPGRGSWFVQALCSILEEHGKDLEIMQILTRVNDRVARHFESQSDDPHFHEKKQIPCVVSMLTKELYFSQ
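signal = Epi-absorbance of released pNA at 405 nm, two timepoints | assay system = Uncleavable procaspase-7 mutant enzyme | reagent = Ac-DEVD-pNA substrate, 400 µM as added | times = 1 h enzyme–compound preincubation and 2 h substrate reaction, both 25 °C | benchmarks = low DMSO alone, high DMSO plus 5 µM PC-7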
CHT inh – inhibitors of human choline transporter CHT; High affinity choline transporter 1 (Homo sapiens), Q9GZV3; CHT-expressing cells, membrane potential dye, choline response; active compounds read low; B-score at 10 µM; 310,000 tested, 0.86% active;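 active = B-score over 3 SD under the library average, and starting fluorescence ratio not unusually high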;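 also: choline stimulus applied at its EC90 after an EC20 pre-addition; B-score computed on integrated fluorescence ratio after choline addition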
CHT PAM – CHT positive allosteric modulators, primary screen, cell-based, membrane potential dye, choline EC20. CHT-expressing cells; active compounds read high; LV-AA mutant CHT in HEK293 cells. B-score at 10 µM. 310,000 tested, 0.49% active. High affinity choline transporter 1 (Homo sapiens), Q9GZV3. AID 488977, 2010;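 active = initial fluorescence not abnormally high and integrated response B-score, plate-corrected, over 3 SD above library mean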
CHT act confirm – CHT activators, confirmation, cell-based, membrane potential dye, duplicate. activation, % at 10 µM. shares compounds with CHT PAM. 2,500 tested, 91% active. CHT-expressing cells, membrane potential dye fluorescence (FDSS); % of choline EC20–EC90 response window; HEK293 expressing CHT LV-AA mutant; choline added at its EC20;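 active = primary screen active, with duplicate mean activation above negative control mean plus 3 SD, cut at about 11% in these data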
HEK293 MP dye – membrane potential response in parental HEK293 cells, counter-screen for CHT activator project, cell-based, membrane potential dye; shares compounds with CHT PAM; membrane potential dye fluorescence (FDSS); measured after EC20 choline addition; ratio readout change at 10 µM, hits read low; 2,500 tested, 62% active;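 active = duplicate-averaged ratio beyond 3 SD from buffer wells, up or down, though filed actives are nearly all decreases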
* hit, by the source's call; i = inactive; · = no result given.

SMILES	procasp3 activ	proCasp7 act	CHT inh	CHT PAM	CHT act confirm	HEK293 MP dye
C(=N\n1cnnc1)/c1ccc2ncccc2c1	-4	-10	i	8*	67*	-80*
COc1ccc(NC(=O)Nc2cccc3c2O[C@H](CN(C)C(=O)Nc2c(C)noc2C)[C@@H](C)CN([C@H](C)CO)C3=O)cc1	4	4	·	·	·	·
CC(C)c1ccc(O)c(NC(=O)c2ncn[nH]2)c1	1	-4	i	i	·	·
CCCN(CC(=O)Nc1ccccc1C)C(=O)c1ccc(Cl)c(S(=O)(=O)N2CCCC2)c1	-17	-6	i	i	·	·
COc1ccc(C(=O)NNC(=S)NC(=O)c2ccco2)cc1	-8	-17	i	i	·	·
O=C(CN(c1cccc(C(F)(F)F)c1)S(=O)(=O)c1ccc(Cl)c([N+](=O)[O-])c1)NCc1ccccc1	-5	-1	i	i	·	·
COc1ccc(/C=C/C(=O)NCCCc2ccccc2)cc1	17	4	i	6.6*	38*	i
COc1cccc(C(=O)Nc2ccc3nc(N4CCOCC4)cc(C)c3c2)c1	-5	-1	i	6.8*	42*	-43*
CN(CC(=O)Nc1c(Cl)cccc1Cl)C(=O)C1CC(=O)N(Cc2ccccc2)C1 (stereo not given)	-3	0	·	·	·	·
O=C(CCC(=O)c1cccs1)Nc1ncccc1O	1	12	i	i	·	·
CCOC(=O)Cn1c2c(c(=N)c3ccccc31)CCC2	1	-7	i	i	65*	-51*
Cn1c(=O)c(=O)n(C)c2cc(N3CCCC3)c(NS(=O)(=O)c3ccc(Cl)cc3)cc21	-2	-3	i	6.6*	55*	-55*
O=C(CCCCn1c(=O)c2ccccc2n(Cc2ccccc2)c1=O)NC1CCN(Cc2ccccc2)CC1	4	-5	i	i	35*	-29*
COc1cccc(C(=O)N2CCN(Cc3ccccn3)CC2)c1	-1	12	i	i	·	·
CCN(Cc1ccccc1)C(=O)c1cc(COc2c(F)cccc2F)on1	-4	6	i	i	·	·
COc1cccc(-c2cc(-c3cccnc3)c(C#N)c(N)n2)c1	-7	5	i	i	·	·
O=[N+]([O-])c1ccc2nc(-c3cccnc3)[nH]c2c1	3	-12	i	i	52*	-54*
C(=C\n1nnc2ccccc21)/c1ccccn1	7	-8	i	i	·	·
CCC(=Nc1ccccc1OC)C1=C(O)CC(c2ccccc2)CC1=O (stereo not given)	8	-3	i	12*	32*	i
COC(=O)[C@@H](Cc1ccccc1)NC(=O)NCCc1ccc(OC)c(OC)c1	11	-6	i	i	·	·
N#Cc1c(N)oc(-c2ccco2)c1-c1ccco1	-10	-8	i	8.2*	10*	i
N#CCCCc1cc2cc(F)ccc2cn1	2	-4	·	·	·	·
N/C(=N\NS(=O)(=O)c1ccccc1Cl)c1ccccn1	5	6	i	i	·	·
Cc1cc(C)n2c(Nc3ccc4c(c3)OCCO4)c(-c3ccccc3)nc2n1	-2	-7	i	11*	14*	-34*
CCc1ccc2nc(/N=C(\N)NC(=O)c3ccccc3)nc(C)c2c1	-2	3	i	i	·	·
SMILES	procasp3 activ	proCasp7 act	CHT inh	CHT PAM	CHT act confirm	HEK293 MP dye
CC(C)(C)n1nnnc1C(c1cccnc1)N1CCN(c2cccc(C(F)(F)F)c2)CC1 (stereo not given)	4	6	i	7.8*	21*	i
CCCCN(CCCC)CP(=O)(c1ccccc1)c1ccccc1	0	5	i	8.9*	31*	i
O=C(CCCN1CCC(O)(c2ccc(Br)cc2)CC1)c1ccc(F)cc1	4	7	i	i	60*	i
CN(C)c1ccc(/C=C(\NC(=O)c2ccccc2)C(=O)NCCN2CCOCC2)cc1	-9	-3	i	i	·	·
COc1ccc(-n2c(-c3ccc(Br)cc3)c[n+]3c2CCc2ccccc2-3)cc1	7	-6	i	i	91*	-29*
CCc1noc(C)c1C(=O)N(C)CC(=O)Nc1ccc(Br)cc1C	-10	5	i	i	·	·
CCSc1nnc(-c2ccncc2)o1	-9	10	i	i	·	·
Cc1c(C(=O)N/N=C/c2cccnc2)sc(=S)n1C	10	18	i	i	41*	-41*
Cc1ccc(NC(=O)CCN2CCOCC2)cc1C	·	·	i	i	·	·
CC1CCN(C(=O)CN2C(=O)C(C)(C)Oc3ccc(C(=O)NC(C)C)cc32)CC1	-4	5	i	i	·	·
CCC1CCCCN1CCNS(=O)(=O)c1ccc2c(c1)oc(=O)n2C (stereo not given)	-2	-3	i	i	35*	-25*
CCC(C)[C@H](NC(=O)N1CC(=O)Nc2ccccc21)C(=O)N1CCC[C@H]1C(=O)O (stereo not given in full)	12	12	i	i	·	·
CCOc1cc(N2CCOCC2)c(OCC)cc1NC(=O)COC(=O)c1cc2ccccc2cc1O	1	4	i	7.5*	17*	i
C=CCn1cc(C(=O)OCC)c(=O)c2ccc(F)cc21	9	6	i	i	37*	-43*
CCOC(=O)C[C@H]1c2ccccc2S(=O)(=O)N1Cc1cccc(C(F)(F)F)c1	0	6	i	i	17*	i
CCCc1cc(-c2n[nH]c(=S)n2CC)cs1	-6	-17	i	i	·	·
Cn1c(Cc2ccccc2)[n+](C)c2ccccc21	4	3	i	i	49*	-41*
CC(Oc1ccccc1)C(=O)N1CCC2(CC1)Oc1ccc(Cl)cc1C(=O)C21CC(c2ccccc2)=NO1 (stereo not given)	1	6	i	i	·	·
Cc1ccc(CNc2ncc(-c3ccc4c(c3)OCO4)n2C)cc1	7	-16	i	6.6*	25*	-31*
COc1c2occc2c(OC)c2c(=O)cc(C)oc12	3	8	i	i	34*	-38*
